20 molecules from ChEMBL document CHEMBL1287751, “Development of a sphingosine kinase 1 specific small-molecule inhibitor” (Bioorg Med Chem Lett, 2010) can be followed below.

In general, inhibition refers to how much of the control response was suppressed. Broadly, the IC50 is the concentration that inhibits the measured activity by half. Low readings indicate greater potency, high ones weaker potency. What is called Ki is the dissociation constant of the complex between target and ligand, obtained from inhibition or displacement.

Active and inactive are the calls of the source. No cut-off for these calls is given here.

In assay [1] the target is T1, Sphingosine kinase 1 (Homo sapiens, UniProt Q9NYA1). Kind of assay: Inhibition of His6x-tagged recombinant sphingosine kinase 1 expressed in HEK293 cells at 10.7 uM. The format is cell-based. An outline of the steps: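 Affinity-purified His6X-tagged SphK1, recombinantly overexpressed in HEK293 cells. Substrate was 25 µM D-erythro-sphingosine in SKAAB buffer, without BSA conjugation or Triton X-100 micelles. Compounds screened at 10.7 µM, with DMSO controls at ≤5% of reaction volume. Reported as % inhibition, averages of two separate experiments.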
T1 sequence (Q9NYA1 whole entry): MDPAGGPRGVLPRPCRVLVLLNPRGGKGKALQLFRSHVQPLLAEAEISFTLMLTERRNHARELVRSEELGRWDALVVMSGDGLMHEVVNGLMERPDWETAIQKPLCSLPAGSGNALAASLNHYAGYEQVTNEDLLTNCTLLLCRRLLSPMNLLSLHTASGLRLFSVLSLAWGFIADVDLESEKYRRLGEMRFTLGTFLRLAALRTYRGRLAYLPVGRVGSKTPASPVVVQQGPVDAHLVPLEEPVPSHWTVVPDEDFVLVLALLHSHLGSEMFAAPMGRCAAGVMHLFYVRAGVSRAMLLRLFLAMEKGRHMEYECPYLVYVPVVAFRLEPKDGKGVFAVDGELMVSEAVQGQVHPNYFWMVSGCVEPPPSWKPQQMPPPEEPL

The test system of a further assay is SH-SY5Y. Kind of assay: Cytotoxicity against human SH-SY5Y cells after 48 hrs by sulforhodamine B assay. It counts as functional, cell-based.
A short description of assay [2]: Cytotoxicity against human Kusami-3 cells after 48 hrs by sulforhodamine B assay. It counts as functional, cell-based. To be noted: Kusami-3, 48 h.
A short description of assay [3]: Cytotoxicity against human KG1a cells after 48 hrs by sulforhodamine B assay. It counts as functional, cell-based. To be noted: KG-1a. A general note: In SRB staining, fixed cells bind dye roughly in proportion to their protein.
Assay [4] addresses T2, Sphingosine kinase 2 (Homo sapiens) (UniProt Q9NRA0).
T2 sequence (whole entry): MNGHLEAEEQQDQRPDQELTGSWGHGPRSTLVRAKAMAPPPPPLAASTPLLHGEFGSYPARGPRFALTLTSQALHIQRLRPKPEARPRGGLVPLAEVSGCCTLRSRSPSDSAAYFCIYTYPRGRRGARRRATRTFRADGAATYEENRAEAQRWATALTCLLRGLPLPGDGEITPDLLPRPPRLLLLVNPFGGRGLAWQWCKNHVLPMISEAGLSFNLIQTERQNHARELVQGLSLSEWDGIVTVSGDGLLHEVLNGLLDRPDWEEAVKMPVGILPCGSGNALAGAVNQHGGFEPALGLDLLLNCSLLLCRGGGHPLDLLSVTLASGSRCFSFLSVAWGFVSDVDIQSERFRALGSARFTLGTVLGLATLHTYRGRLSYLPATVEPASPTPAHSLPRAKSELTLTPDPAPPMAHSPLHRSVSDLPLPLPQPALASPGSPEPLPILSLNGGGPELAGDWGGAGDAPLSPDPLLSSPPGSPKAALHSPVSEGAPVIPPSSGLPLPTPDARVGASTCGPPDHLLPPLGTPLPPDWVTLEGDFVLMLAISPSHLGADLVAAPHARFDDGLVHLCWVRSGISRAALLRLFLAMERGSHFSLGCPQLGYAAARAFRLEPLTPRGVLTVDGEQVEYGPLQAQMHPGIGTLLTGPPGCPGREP
Kind of assay: Inhibition of sphingosine kinase 2 up to 25 uM. In a few lines:
(§1)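 SphK2 activity assay in SKAAB buffer supplemented with 1 M KCl. Substrate was D-erythro-sphingosine delivered without BSA or Triton X-100. DMSO ≤5% of reaction volume.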

Assay [5] deals with MCF7. Kind of assay: Cytotoxicity against human MCF7 cells after 48 hrs by sulforhodamine B assay. The format is functional, cell-based. To be noted: MCF7, 48 h.
A short description of assay [6]: Cytotoxicity against human NCI/ADR cells after 48 hrs by sulforhodamine B assay. To be noted: NCI/ADR-RES. The format is functional, cell-based.
Assay [7] addresses T1, Sphingosine kinase 1. Kind of assay: Competitive inhibition of recombinant sphingosine kinase 1 using D-erythro-sphingosine as substrate by Lineweaver-Burke plot analysis. An outline of the steps:
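Recombinant His6X-tagged SphK1, affinity purified from HEK293 overexpression, assayed with varying D-erythro-sphingosine concentrations, with inhibitor absent or at 10 and 17 µM. Sph delivered in SKAAB buffer without BSA conjugation or Triton X-100 micelles. DMSO ≤5% of reaction. Ki and mechanism from linear regression.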

The test system of assay [8] is HL-60. Kind of assay: Cytotoxicity against VCR-resistance human HL60 cells after 48 hrs by sulforhodamine B assay. The format is functional, cell-based. To be noted: HL-60, 48 h.
The test system of assay [9] is MCF7. Kind of assay: Cytotoxicity against human tamoxifen-resistant MCF7 cells after 48 hrs by sulforhodamine B assay. It counts as functional, cell-based. To be noted: MCF7, 48 h.
In assay [10] the test system is HL-60. Kind of assay: Cytotoxicity against human HL60 cells after 48 hrs by sulforhodamine B assay. To be noted: HL-60, 48 h. It counts as functional, cell-based.
The next assay has as its system NCI-H226. Kind of assay: Cytotoxicity against human NCI-H226 cells after 48 hrs by sulforhodamine B assay. The format is functional, cell-based. To be noted: NCI-H226, 48 h.
A further assay deals with MIA PaCa-2. Kind of assay: Cytotoxicity against human MIAPaCa2 cells after 48 hrs by sulforhodamine B assay. It counts as functional, cell-based. To be noted: MIA PaCa-2, 48 h.
Assay [11] deals with T1, Sphingosine kinase 1. Kind of assay: Non-competitive inhibition of recombinant sphingosine kinase 1 using ATP as substrate by Lineweaver-Burke plot analysis.
Another assay has as its system A549. Kind of assay: Ratio of compound cytotoxicity at 1 uM to SKI-I cytotoxicity for human A549 cells.
The subject of a further assay is NCI-H460. Kind of assay: Cytotoxicity against human H460 cells after 48 hrs by sulforhodamine B assay. To be noted: NCI-H460, 48 h. The format is functional, cell-based.
A short description of assay [12]: Cytotoxicity against human U87MG cells after 48 hrs by sulforhodamine B assay. The format is functional, cell-based, U-87MG ATCC. To be noted: U-87 MG.
A further assay has as its system U-251. Kind of assay: Cytotoxicity against human U251 cells after 48 hrs by sulforhodamine B assay. It counts as functional, cell-based. To be noted: U-251, 48 h.
Assay [13] has as its target T1, Sphingosine kinase 1. Kind of assay: Inhibition of sphingosine kinase 1 in human A549 cells assessed as reduction in sphingosine-1-phosphate cellular level at 1 uM after 48 hrs by thin layer chromatography relative to control. It counts as cell-based. In a few lines:
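A549 cells treated with 1 µM compound for 48 h. SphK activity assays were run on whole-cell lysates, lipids were separated by thin layer chromatography, and S1P was compared with DMSO-treated controls.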

The next assay deals with PANC-1. Kind of assay: Cytotoxicity against human PANC1 cells after 48 hrs by sulforhodamine B assay. The format is functional, cell-based. To be noted: PANC-1, 48 h.
For another assay, the system named is BXPC-3. Kind of assay: Cytotoxicity against human BxPC3 cells after 48 hrs by sulforhodamine B assay. To be noted: BXPC-3, 48 h. It counts as functional, cell-based.
Assay [14] concerns the target T2, Sphingosine kinase 2 (Homo sapiens). Kind of assay: Inhibition of sphingosine kinase 2. In a few lines:
as §1

Turning to `COc1ccc(-c2cc(C(=O)N/N=C(\C)c3ccc(Cl)cc3)[nH]n2)cc1`, the inhibition at Sphingosine kinase 1 [1] was 46.8%.

On to `O=C(N/N=C/c1ccccc1O)c1cc(-c2ccccc2)n[nH]1`, for which the inhibition on Sphingosine kinase 1 [1] is 11.9%.

Consider `O=C(N/N=C/c1ccccc1O)c1cc(-c2ccc3ccccc3c2)n[nH]1`, for which the inhibition at Sphingosine kinase 1 [1] came out at 59.3%.

As for `COc1ccc(-c2cc(C(=O)N/N=C/c3ccc(F)cc3)[nH]n2)cc1`, at Sphingosine kinase 1 [1], the inhibition was 27.4%.

On to `COc1ccc(-c2cc(C(=O)N/N=C/c3cc(O)cc(O)c3)[nH]n2)cc1`, for which, on Sphingosine kinase 1 [1], the inhibition amounted to 12.5%.

For the molecule `COc1ccc(-c2cc(C(=O)N/N=C/c3ccc(O)cc3O)[nH]n2)cc1`, the inhibition on Sphingosine kinase 1 [1] amounted to 30.8%.

With `COc1ccc(/C(C)=N/NC(=O)c2cc(-c3ccc(C)cc3)n[nH]2)cc1OC`, the inhibition at Sphingosine kinase 1 [1] worked out at 21.8%.

On to `COc1ccc(-c2cc(C(=O)N/N=C(\C)c3ccc(OC)c(OC)c3)[nH]n2)cc1`, for which the concentration for half-maximal inhibition (IC50) in the assay on SH-SY5Y is 300 nM; in assay [2], 200 nM; in assay [3], 500 nM; with MCF7 [5] it was 1300 nM; in [6], 1500 nM; in the assay with HL-60 [8] it was 200 nM. Moreover, the half-inhibitory concentration (IC50) in the assay with MCF7 [9] was 1800 nM; in the assay with HL-60 [10], 200 nM; in the assay with NCI-H226 it was 300 nM; with MIA PaCa-2, 100 nM; in the assay on NCI-H460 it was 300 nM; in assay [12] it was 600 nM. Besides, the IC50 in the assay with U-251 was found to be 500 nM; with PANC-1, 100 nM; with BXPC-3, 200 nM. Besides, at Sphingosine kinase 1 [1], the inhibition came to 59.6%. Further, the inhibition entry in assay [4] is “inactive”. For the same molecule, the Ki at Sphingosine kinase 1 [7] turned out to be 1330 nM. Further, the inhibition result on Sphingosine kinase 1 [11] and on Sphingosine kinase 1 [13] was “Active” each time. Also, in the assay on A549, the cytotoxicity ratio was 1.37.

In the case of `O=C(N/N=C/c1cccc(O)c1)c1cc(-c2ccc3ccccc3c2)n[nH]1`, the inhibition at Sphingosine kinase 1 [1] was determined as 25.1%.

On to `COc1ccc(-c2cc(C(=O)N/N=C/c3ccc(O)cc3)[nH]n2)cc1`, for which the inhibition on Sphingosine kinase 1 [1] was 14.3%.

On to `O=C(N/N=C/c1c(O)ccc2ccccc12)c1cc(-c2ccc3ccccc3c2)n[nH]1`, for which, on Sphingosine kinase 1 [7], the inhibition constant (Ki) turned out to be 1060 nM. Also, on Sphingosine kinase 1 [13], the inhibition entry is “Active”. In addition, in [14], the inhibition entry is “Dose-dependent effect”.

In the case of `CCN(CC)c1ccc(/C=N/NC(=O)c2cc(-c3ccc(OC)cc3)n[nH]2)cc1`, the inhibition on Sphingosine kinase 1 [1] was determined as 38%.

Regarding `COc1ccc(-c2cc(C(=O)N/N=C/c3cccc(O)c3)[nH]n2)cc1`, the inhibition at Sphingosine kinase 1 [1] worked out at 15.5%.

As to `COc1ccc(-c2cc(C(=O)N/N=C/c3ccc4ccccc4c3)[nH]n2)cc1`, the inhibition on Sphingosine kinase 1 [1] was determined as 52.5%.

Regarding `Cc1ccc(-c2cc(C(=O)N/N=C/c3ccccc3O)[nH]n2)cc1`, at Sphingosine kinase 1 [1], the inhibition was 9.8%.

Regarding `COc1ccc(-c2cc(C(=O)N/N=C/c3ccccc3O)[nH]n2)cc1`, the inhibition on Sphingosine kinase 1 [1] came out at 33.5%.

For `O=C(N/N=C/c1ccc(O)cc1)c1cc(-c2ccc3ccccc3c2)n[nH]1`, at Sphingosine kinase 1 [1], the inhibition turned out to be 28%.

As to `COc1ccc(-c2cc(C(=O)N/N=C/c3ccc(C(C)C)cc3)[nH]n2)cc1`, the inhibition on Sphingosine kinase 1 [1] stood at 15.3%.

Turning to `COc1ccc(-c2cc(C(=O)N/N=C/c3ccc(OC)c(OC)c3)[nH]n2)cc1`, on Sphingosine kinase 1 [1], the inhibition came to 44.5%.

Turning to `O=C(N/N=C/c1ccc(O)cc1O)c1cc(-c2ccc3ccccc3c2)n[nH]1`, the inhibition at Sphingosine kinase 1 [1] turned out to be 39.5%.
